Screens (PubChem BioAssay)
In the library only some 4.3% were active in any assay of this set; here they are far more common.
AHR activator: activates the human aryl hydrocarbon receptor | 2.5% of 320,000 active | AHR-responsive luciferase reporter cells, luminescence | P35869 | AID 2796 | activation, % at 5 µM; in the data active = activation above about 47%;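 also: 0% = vehicle wells and 100% = reference agonist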
SR-BI HDL uptake: blocks mouse SR-BI lipid uptake from DiI-HDL; ldlA[mSR-BI] CHO cells, DiI-HDL uptake fluorescence, 3 h; Q61009; 0.96% of 320,000 active; inhibition, % at 12.5 µM; AID 488896;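 active = mean replicate inhibition of at least 70% and a set share of replicates each scoring 70 or more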;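 also: 0% = median of neutral control wells and 100% = median of positive control wells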
Lipid droplet: hepatic lipid droplet formation modulation; AML12 mouse hepatocytes, oleate lipid droplets, BODIPY imaging; inhibition, % at 6.5 µM; 0.4% of 240,000 active;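 active = lipid droplet intensity inhibited by at least 50%, with more than 500 cells counted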
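material = mouse AML12 hepatocyte cell line, fixed after treatment | also added = 100 µM oleic acid challenge | doses = compound at 6.5 µM only | schedule = overnight exposure | technique = Image-based BODIPY and DAPI two-channel analysis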
SR-BI DiI-HDL act: SR-BI HDL lipid transfer activation; CHO ldlA[mSR-BI] cells, DiI-HDL uptake fluorescence, 3 h; 100 = double the neutral-control signal; activation, % at 12.5 µM; 0.096% of 320,000 active;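 active = mean replicate activation of at least 60% and every replicate at or above 60%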;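 also: 0% = median plate neutral-control signal and 100% = twice that signal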
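Assay system: CHO ldlA[mSR-BI] cells, LDL receptor-null, SR-BI overexpressing; medium: Ham's F12 with 0.5% BSA, HEPES 25 mM, pH 7.4; also added: DiI-HDL 10 µg/mL; timing: 3 h uptake period with compound, 37 °C; signal: DiI fluorescence, bottom read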
SMARCA2 activ: activators of SMARCA2 function; MG213 cells, MMTV-luciferase reporter, dexamethasone, overnight; activation, % at 9.1 µM; AID 652017; 1% of 370,000 active; in the data active = activation above about 7.8%;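 also: 0% = vehicle wells and 100% = reference activator wells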
Yeast superoxide: caloric restriction mimetics inhibiting age-related superoxide in yeast | 0.18% of 330,000 active | superoxide response (% of plate mean), % at 10 µM | S. cerevisiae aged cells, superoxide DHE fluorescence; hits give low values;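 active = superoxide response under a set limit, about three screen SD below normal, cut at about 65% in these data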;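 also: yeast aged for seven days with compound at 30 °C before DHE staining; 100% = average MFI of all compound-treated wells on the plate with controls excluded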
AHR act confirm: confirmation of human aryl hydrocarbon receptor activators | shares compounds with AHR activator | human cells, AHR-responsive luciferase reporter, luminescence | activation, % at 9 µM | 87% of 2,300 active; in the data active = activation above about 49%;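 also: HepG2 hepatoma cells carrying a DRE-driven firefly luciferase reporter; 0% = vehicle wells and 100% = reference agonist wells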
PXR counter: counter-screen for AHR activators: human PXR activators | shares compounds with AHR activator | cell-based PXR reporter, luciferase luminescence | activation, % at 11.6 µM | 88% of 2,300 active; in the data active = activation above about 11%;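 also: human hepatoma DPX-2 cells expressing full-length human PXR; 0% = DMSO and 100% = reference agonist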
Target sequence (O75469 whole entry, looked up): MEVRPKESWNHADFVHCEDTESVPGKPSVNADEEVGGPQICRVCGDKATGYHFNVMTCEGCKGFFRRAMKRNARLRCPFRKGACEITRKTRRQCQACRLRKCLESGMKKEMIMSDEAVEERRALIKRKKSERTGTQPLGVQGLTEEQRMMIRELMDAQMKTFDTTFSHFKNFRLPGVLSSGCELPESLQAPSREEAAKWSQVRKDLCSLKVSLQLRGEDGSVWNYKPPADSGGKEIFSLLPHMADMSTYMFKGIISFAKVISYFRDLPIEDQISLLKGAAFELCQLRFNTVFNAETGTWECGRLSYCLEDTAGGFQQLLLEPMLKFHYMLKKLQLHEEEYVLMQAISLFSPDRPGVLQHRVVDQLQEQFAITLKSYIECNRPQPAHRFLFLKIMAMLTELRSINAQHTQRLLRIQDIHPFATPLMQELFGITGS
The depositor's hits bear a star; i = inactive; / = no result shown.

SMILES	AHR activator	SR-BI HDL uptake	Lipid droplet	SR-BI DiI-HDL act	SMARCA2 activ	Yeast superoxide	AHR act confirm	PXR counter
COc1ccc(-c2sc3cc4c(cc3c2C#Cc2cncn2C)OCO4)cc1	82*	35	/	-35	2	119	103*	15*
O=c1c2ccccc2nnn1Cc1ccco1	/	/	/	/	-2	/	/	/
CCn1c(SCC(=O)Nc2ccc(NC(=O)c3ccco3)c(OC)c2)nc2ccccc2c1=O	-3	64	/	-64	0	104	/	/
Cc1cc(NCCCn2ccnc2)n2c(nc3ccccc32)c1C#N	104*	-9	-14	9	-3	87	79*	16*
Nn1c(SCC(=O)N2CCOCC2)nnc1-c1cc(-c2ccc(Cl)cc2)n[nH]1	/	/	/	/	-2	/	/	/
COc1cc2c(cc1NC(=O)C(C)OC(=O)/C=C/c1ccc(OC(F)F)cc1)oc1ccccc12 (stereo unspecified)	144*	69	14	-69	4	100	107*	30*
CCCCCCCCN1C(=O)[C@@H](CC(=O)NCc2ccc(OC)c(OC)c2)C[C@@]2(C(=O)OC)C1=C[C@H](C(C)C)O[C@@H]2C1CC1	/	/	/	/	-3	/	/	/
CCOC(=O)[C@@]12CCC3=C1N(CCC3)C(=O)[C@H](CC(=O)NCc1ccc(OC)c(OC)c1)C2	/	/	/	/	-2	/	/	/
COc1ccc(C(=O)Nc2ccccc2C(=O)N/N=C/c2ccco2)cc1	137*	-25	-9	25	5	98	100*	29*
C=CCSc1nc2sc3c(c2c(=O)n1CC=C)CCc1ccccc1-3	33	25	40	-25	0	97	/	/
COc1cccc(CNC(=O)Cn2c(-c3ccccc3)cc(C(C)=O)c2C)c1OC	/	/	/	/	0	/	/	/
CCSc1ncc(/C=N/Nc2ccccc2)n1C	89*	30	-16	-30	4	112	145*	49*
NC(=O)c1c(NC(=O)c2cc3ccccc3o2)sc2c1CCC2	86*	24	/	-24	1	109	48*	7
C[C@@H]1COc2cc(NCCCN3CCOCC3)ccc2S(=O)(=O)N1	/	/	/	/	-3	/	/	/
Cc1nc(-c2ccccn2)sc1C(=O)Nc1ccc(F)cc1F	95*	17	/	-17	-1	88	44	26*
CNc1ccc(C=C2C=Cc3ccccc32)cc1	/	56	/	-56	1	/	/	/
Cc1cc(NC(=O)CC(C)(C)C)nc2c1c(=O)oc1ccccc12	22	34	0	-34	4	100	/	/
Cn1c(-c2ccc3ccccc3n2)nc2cnccc21	89*	-7	/	7	7	103	119*	23*
COc1ccc(S[C@]2(C(=O)N3CCCC3)CC(=O)N(c3ccsc3)[C@@H]2c2ccc(OC)cc2)cc1	/	/	/	/	-5	/	/	/
Cc1cc(OCCn2ccnc2)cc(C)c1Cl	80*	-16	-11	16	0	100	55*	16*
O=S1(=O)c2ccc(Br)cc2OC[C@H](Cc2ccccc2)N1Cc1cn(Cc2ccc(C(F)(F)F)cc2)nn1	/	/	/	/	-1	/	/	/
CC(=O)c1cc(-c2cc3ccccc3o2)c(=O)n2c1CCC2	/	/	/	/	0	/	/	/
CCN(CC)C(=O)[C@H]1C[C@@H]2[C@H](C[C@@H](c3ccccc3)[C@H]1C)N(c1ccc(F)cc1)C(=O)N2C/C=C(\C)CCC=C(C)C	/	/	/	/	-6	/	/	/
c1ccc(-c2nc3c(ccc4ccccc43)[nH]2)nc1	95*	21	-8	-21	7	89	138*	11*
C/C(=N\NC(=O)Cc1ccccc1)c1ccc(Br)s1	20	24	-14	-24	3	100	/	/
CC(C)CCN(C(=O)Cc1ccccc1F)c1c(N)n(Cc2ccccc2)c(=O)[nH]c1=O	0	-11	5	11	3	i	/	/
COc1ccc(C(=O)O/N=C(\N)c2ccccc2)c(OC)c1	97*	/	-3	/	-2	116	56*	4
CCC(C)(C)NC(=O)C(c1ccc(OC)cc1)N(C(=O)CCC(=O)Nc1cc(C)on1)C1CC1 (stereo unspecified)	3	-10	8	10	-4	104	/	/
O=C(Nc1cccc(N2CCCC2)c1)c1cccs1	88*	44	-5	-44	-2	82	92*	37*
Cc1nnc(SCc2ccc(F)cc2)s1	-1	-30	0	30	5	89	/	/
